Measurements published in ChEMBL document CHEMBL4321820, “Identification and Optimization of Mechanism-Based Fluoroallylamine Inhibitors of Lysyl Oxidase-like 2/3” (J Med Chem, 2019).

Columns and labels:
Lysyl oxidase homolog 2 = biological target: T1, Lysyl oxidase homolog 2 (Homo sapiens, UniProt Q9Y4K0); assay: Inhibition of recombinant human C-terminal His-tagged […] (1-774 residues) expressed in mouse myeloma cells using putrescine as substrate preincubated with enzyme for 30 mins followed by substrate addition and measured every 2.5 mins for 30 mins by Amplex-Red oxidation assay; settings: read-out: pIC50 (converted)
T1 sequence (Q9Y4K0 whole entry): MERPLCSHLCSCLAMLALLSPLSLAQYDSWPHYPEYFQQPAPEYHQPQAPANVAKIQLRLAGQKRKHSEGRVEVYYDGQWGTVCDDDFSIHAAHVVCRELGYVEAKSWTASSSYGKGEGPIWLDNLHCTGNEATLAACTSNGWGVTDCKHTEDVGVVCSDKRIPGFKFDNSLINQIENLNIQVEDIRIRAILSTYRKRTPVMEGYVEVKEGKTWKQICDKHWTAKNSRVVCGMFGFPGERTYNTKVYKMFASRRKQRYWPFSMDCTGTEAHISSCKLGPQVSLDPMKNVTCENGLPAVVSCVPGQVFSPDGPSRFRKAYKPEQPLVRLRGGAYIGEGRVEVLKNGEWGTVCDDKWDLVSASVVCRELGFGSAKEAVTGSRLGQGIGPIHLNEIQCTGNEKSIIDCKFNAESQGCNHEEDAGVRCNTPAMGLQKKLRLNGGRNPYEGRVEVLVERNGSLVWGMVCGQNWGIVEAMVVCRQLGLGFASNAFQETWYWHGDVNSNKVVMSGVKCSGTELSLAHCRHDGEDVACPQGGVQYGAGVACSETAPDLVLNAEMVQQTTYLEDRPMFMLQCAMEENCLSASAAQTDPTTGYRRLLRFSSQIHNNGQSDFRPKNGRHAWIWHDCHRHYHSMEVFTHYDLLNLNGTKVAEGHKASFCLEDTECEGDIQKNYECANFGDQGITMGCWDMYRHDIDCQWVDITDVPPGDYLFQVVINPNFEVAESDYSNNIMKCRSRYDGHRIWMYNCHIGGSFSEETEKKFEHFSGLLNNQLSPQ
Procedure, shortened: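 LOXL2 enzyme preincubated with compound for 30 min at 37 °C, then Amplex Red (120 µM) / HRP (1.5 U/mL) mix containing 5 mM putrescine added. Buffer: 1.2 M urea, 50 mM sodium borate, pH 8.2. H2O2 fluorescence (ex 565/em 590) read every 2.5 min for 30 min at 37 °C; BAPN 100 µM as positive control; n≥2.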

Protein-lysine 6-oxidase = biological target: T2, Protein-lysine 6-oxidase (Bos taurus, UniProt P33072); assay: Inhibition of LOX in bovine aorta using putrescine as substrate preincubated with enzyme for 30 mins followed by substrate addition and measured every 2.5 mins for 30 mins by Amplex-Red oxidation assay; type: tissue-based; settings: read-out: pIC50 (converted)
T2 sequence (P33072 whole entry): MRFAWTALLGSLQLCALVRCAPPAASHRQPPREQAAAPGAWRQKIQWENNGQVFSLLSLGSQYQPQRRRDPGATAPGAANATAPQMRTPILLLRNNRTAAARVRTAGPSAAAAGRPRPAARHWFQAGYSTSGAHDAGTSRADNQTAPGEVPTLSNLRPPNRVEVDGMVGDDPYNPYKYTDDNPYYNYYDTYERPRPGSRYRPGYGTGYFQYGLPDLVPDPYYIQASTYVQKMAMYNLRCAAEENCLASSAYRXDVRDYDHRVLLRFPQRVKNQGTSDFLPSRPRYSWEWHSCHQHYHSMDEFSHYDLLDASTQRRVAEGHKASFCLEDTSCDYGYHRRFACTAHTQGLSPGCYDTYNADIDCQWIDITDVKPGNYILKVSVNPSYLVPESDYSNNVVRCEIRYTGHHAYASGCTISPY
Procedure, shortened: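 LOX extracted from calf aorta after PBS washing with 4 M urea/50 mM borate pH 8.2, concentrated on 10 kDa filters into 1.2 M urea/borate with protease inhibitors. Preincubated 30 min at 37 °C with compound, then Amplex Red/HRP with 10 mM putrescine; fluorescence read every 2.5 min for 30 min.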

[1] = biological target: T3, Amine oxidase [copper-containing] 3 (Homo sapiens, UniProt Q16853); assay: Substrate activity at recombinant human SSAO assessed as compound oxidation by measuring oxidative turnover at 30 uM measured for 40 mins by horseradish peroxidase-coupled amplex red reagent-based fluorometric assay relative to DMSO; type: ADME
T3 sequence (Q16853 whole entry): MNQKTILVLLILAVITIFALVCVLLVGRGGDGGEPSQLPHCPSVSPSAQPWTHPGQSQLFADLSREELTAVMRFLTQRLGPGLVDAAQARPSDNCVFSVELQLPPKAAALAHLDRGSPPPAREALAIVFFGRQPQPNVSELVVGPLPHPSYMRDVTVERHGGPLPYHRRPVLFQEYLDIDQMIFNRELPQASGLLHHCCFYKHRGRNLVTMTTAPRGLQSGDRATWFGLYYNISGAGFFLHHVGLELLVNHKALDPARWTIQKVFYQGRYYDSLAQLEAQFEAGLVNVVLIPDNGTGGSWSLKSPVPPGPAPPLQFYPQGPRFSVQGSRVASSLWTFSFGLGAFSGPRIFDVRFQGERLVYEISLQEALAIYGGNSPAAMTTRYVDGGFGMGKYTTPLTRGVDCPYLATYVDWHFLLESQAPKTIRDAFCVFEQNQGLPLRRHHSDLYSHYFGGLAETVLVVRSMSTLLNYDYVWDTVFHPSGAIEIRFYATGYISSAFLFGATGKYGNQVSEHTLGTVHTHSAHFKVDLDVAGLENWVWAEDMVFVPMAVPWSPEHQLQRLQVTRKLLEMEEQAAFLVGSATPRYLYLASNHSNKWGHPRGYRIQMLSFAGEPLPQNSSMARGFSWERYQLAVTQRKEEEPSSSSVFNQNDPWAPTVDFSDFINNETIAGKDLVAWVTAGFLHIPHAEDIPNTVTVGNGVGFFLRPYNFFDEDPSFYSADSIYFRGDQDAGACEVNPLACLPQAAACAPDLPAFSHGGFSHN
Procedure, shortened: (§1)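 Compound oxidation measured without substrate by peroxidase-coupled fluorometric read-out of resorufin formation over 40 min at 37 °C in HEPES buffer. Amplex Red 20 µM, HRP 4 U/ml, test compound at final 30 µM. Enzyme source was human recombinant SSAO or AOC4 from diluted dog serum. Benzylamine at 600 µM served as positive control. Signal is expressed relative to DMSO-only background, so a value near 1 means no turnover.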

[2] = Substrate activity at AOC4 in dog serum assessed as compound oxidation by measuring oxidative turnover at 30 uM measured for 40 mins by horseradish peroxidase-coupled amplex red reagent-based fluorometric assay relative to DMSO; type: ADME, cell-free, Canis lupus familiaris; procedure, shortened: as §1
[3] = biological target: T3, Amine oxidase [copper-containing] 3; assay: Inhibition of recombinant human SSAO using benzylamine as substrate preincubated with enzyme for 30 mins followed by substrate addition and measured every 2.5 mins for 30 mins by Amplex-Red oxidation assay; settings: read-out: pIC50 (converted)
[4] = Selectivity index, ratio of IC50 for recombinant human C-terminal His-tagged […] (1-774 residues) expressed in mouse myeloma cells to IC50 for LOX in bovine aorta
[5] = biological target: T4, Amine oxidase [flavin-containing] B (Homo sapiens, UniProt P27338); assay: Inhibition of recombinant human MAOB expressed in baculovirus infected in BTI cells using benzylamine as substrate preincubated with enzyme for 30 mins followed by substrate addition and measured every 2.5 mins for 30 mins by Amplex-Red oxidation assay; settings: read-out: pIC50 (converted)
T4 sequence (P27338 whole entry): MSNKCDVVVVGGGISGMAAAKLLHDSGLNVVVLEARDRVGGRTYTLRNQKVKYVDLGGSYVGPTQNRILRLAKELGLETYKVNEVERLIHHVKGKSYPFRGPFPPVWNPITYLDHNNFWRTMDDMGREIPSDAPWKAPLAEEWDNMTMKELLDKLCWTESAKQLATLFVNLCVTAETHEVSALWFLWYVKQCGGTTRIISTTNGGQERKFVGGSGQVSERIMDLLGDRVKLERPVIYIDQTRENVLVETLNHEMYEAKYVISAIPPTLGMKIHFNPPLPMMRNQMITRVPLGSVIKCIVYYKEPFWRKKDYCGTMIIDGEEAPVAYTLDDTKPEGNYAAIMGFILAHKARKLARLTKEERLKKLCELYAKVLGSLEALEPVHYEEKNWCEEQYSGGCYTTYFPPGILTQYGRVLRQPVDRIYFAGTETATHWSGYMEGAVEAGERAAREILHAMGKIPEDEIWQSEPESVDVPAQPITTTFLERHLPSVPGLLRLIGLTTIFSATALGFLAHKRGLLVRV

| SMILES | IC50 (Lysyl oxidase homolog 2) | IC50 (Protein-lysine 6-oxidase) | fold change (FC) [1] | fold change (FC) [2] | IC50 [3] | IC50 ratio [4] | IC50 [5] |
| --- | --- | --- | --- | --- | --- | --- | --- |
| CN(C)S(=O)(=O)c1cccc(-c2ccn(C/C(F)=C/CN)c2)c1.Cl | 100 nM | 2000 nM | > 4 |  |  |  |  |
| Cc1c(-c2cccc(S(=O)(=O)N(C)C)c2)c2cc(Cl)ccc2n1C/C(F)=C/CN.Cl | 126 nM | 3160 nM | 1.2 | 1.1 |  |  |  |
| Cc1c(-c2ccc(S(=O)(=O)N(C)C)cc2)c2ccccc2n1C/C(F)=C/CN.Cl | 794 nM | 3160 nM | 2.8 |  |  |  |  |
| C[C@H](NS(=O)(=O)c1ccc(OC/C(F)=C/CN)cc1)c1ccccc1 | 316 nM | 398 nM |  |  | > 3160 nM |  |  |
| Cc1c(-c2cccc(S(=O)(=O)N(C)C)c2)c2cc(O)ccc2n1C/C(F)=C/CN.Cl | 50.1 nM | 1260 nM | 1 | 1.1 |  |  |  |
| Cc1c(-c2cccc(S(=O)(=O)N(C)C)c2)c2ccc(C(=O)N(C)C)cc2n1C/C(F)=C/CN.Cl | 63.1 nM | 794 nM | 1 | 1.1 |  |  |  |
| Cc1c(-c2cccc(S(=O)(=O)N(C)C)c2)c2cccc(C(=O)N(C)C)c2n1C/C(F)=C/CN.Cl | 3160 nM | 20000 nM | 1.1 | 1.4 |  |  |  |
| CN(C)S(=O)(=O)c1ccc(-c2ccn(C/C(F)=C/CN)c2)cc1.Cl | 251 nM | 794 nM | > 4 |  |  |  |  |
| Cc1c(-c2cccc(S(=O)(=O)N(C)C)c2)c2cc(NS(C)(=O)=O)ccc2n1C/C(F)=C/CN.Cl | 20 nM | 1000 nM | 1 | 1.5 |  |  |  |
| C[C@H](NS(=O)(=O)c1ccc(OC/C(F)=C\CN)cc1)c1ccccc1 | 2510 nM | 2000 nM |  |  | 50.1 nM |  |  |
| CN(C)S(=O)(=O)c1ccc(Cc2cn(C/C(F)=C/CN)nn2)cc1.Cl | 12.6 nM | 631 nM | > 4 |  |  |  |  |
| CN(C)S(=O)(=O)c1ccc(-c2cn(C/C(F)=C/CN)nn2)cc1.Cl | 126 nM | 794 nM | > 4 |  |  |  |  |
| CN(C)S(=O)(=O)c1ccc(NCc2cn(C/C(F)=C/CN)nn2)cc1.Cl | 20 nM | 501 nM | > 4 |  |  |  |  |
| CN(C)C(=O)c1ccc(OCc2cn(C/C(F)=C/CN)nn2)cc1 | 794 nM | 3160 nM |  |  |  |  |  |
| Cc1c(-c2cccc(S(=O)(=O)N(C)C)c2)c2cc(C(=O)N(C)C)ccc2n1C/C(F)=C/CN.Cl | 25.1 nM | 1580 nM | 1.2 | 1 |  |  |  |
| CC(C)(C)c1ccc(OCc2cn(C/C(F)=C/CN)nn2)cc1 | 794 nM | 501 nM |  |  |  |  |  |
| Cc1c(-c2cccc(S(=O)(=O)N(C)C)c2)c2ncccc2n1C/C(F)=C/CN.Cl | 20 nM | 1260 nM | 1.6 | 6.4 |  | 70 |  |
| CS(=O)(=O)c1cccc(OCc2cn(C/C(F)=C/CN)nn2)c1 | 794 nM | 1000 nM |  |  |  |  |  |
| NC/C=C(\F)Cn1cc(COc2ccccc2)nn1 | 316 nM | 501 nM |  |  |  |  |  |
| Cc1c(-c2cccc(S(=O)(=O)N(C)C)c2)c2cc(S(C)(=O)=O)ccc2n1C/C(F)=C/CN.Cl | 5.01 nM | 398 nM | 1.3 | 1.3 |  |  |  |
| CN(C)S(=O)(=O)c1ccc(OCc2cn(C/C(F)=C/CN)nn2)cc1.Cl | 50.1 nM | 794 nM | > 4 |  | > 31600 nM |  | 126 nM |
| Cc1c(-c2cccc(S(=O)(=O)N(C)C)c2)c2cc(-c3nnn[nH]3)ccc2n1C/C(F)=C/CN.Cl | 126 nM | 15800 nM |  | 1 |  |  |  |
| COc1ccc2c(c1)c(-c1cccc(S(=O)(=O)N(C)C)c1)c(C)n2C/C(F)=C/CN.Cl | 79.4 nM | 1580 nM | 4.6 | 1.6 |  |  |  |
| CS(=O)(=O)c1ccccc1OCc1cn(C/C(F)=C/CN)nn1 | 2000 nM | 3160 nM |  |  |  |  |  |
| CS(=O)(=O)c1ccc(OCc2cn(C/C(F)=C/CN)nn2)cc1 | 200 nM | 631 nM |  |  |  |  |  |
| Cc1c(-c2cccc(S(=O)(=O)N(C)C)c2)c2ccc(C(=O)O)cc2n1C/C(F)=C/CN.Cl | 501 nM | 15800 nM | 1.1 | 1 |  |  |  |
